The values that follow come from ChEMBL document CHEMBL3994609, “Model-Based Discovery of Synthetic Agonists for the Zn2+-Sensing G-Protein-Coupled Receptor 39 (GPR39) Reveals Novel Biological Functions” (J Med Chem, 2017).

Usually EC50 stands for the concentration at which the effect is half-maximal. By inhibition is commonly meant the drop in the measured response relative to a control, in per cent.

Assay [1] has as its target T1, G-protein coupled receptor 39 (Homo sapiens, UniProt O43194).
T1 sequence (O43194 whole entry): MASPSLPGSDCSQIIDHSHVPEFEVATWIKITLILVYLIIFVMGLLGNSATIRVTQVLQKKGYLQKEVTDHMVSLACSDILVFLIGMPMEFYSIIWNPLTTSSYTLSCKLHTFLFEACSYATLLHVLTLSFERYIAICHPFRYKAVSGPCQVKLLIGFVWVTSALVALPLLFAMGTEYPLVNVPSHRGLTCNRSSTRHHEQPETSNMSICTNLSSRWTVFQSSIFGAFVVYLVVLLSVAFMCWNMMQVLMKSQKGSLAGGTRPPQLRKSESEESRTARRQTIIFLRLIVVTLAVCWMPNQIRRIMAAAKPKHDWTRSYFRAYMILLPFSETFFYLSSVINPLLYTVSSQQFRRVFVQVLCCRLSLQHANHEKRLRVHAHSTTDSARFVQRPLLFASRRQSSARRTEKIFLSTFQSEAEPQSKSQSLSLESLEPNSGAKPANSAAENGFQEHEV
Briefly: (§1) Agonist activity at human GPR39 expressed in HEK293 cells co-expressing Galphaq assessed as myo-[2-3H]inositol phosphate accumulation measured after 75 mins by scintillation proximity assay. It is filed as functional, cell-based. For orientation: Scintillation proximity formats need no separation of bound from free tracer.

Assay [2] has as its target T1, G-protein coupled receptor 39. Briefly: (§2) Agonist activity at human GPR39 expressed in HEK293 cells co-expressing Galphaq assessed as myo-[2-3H]inositol phosphate accumulation in presence of 10 uM Zn2+ measured after 75 mins by scintillation proximity assay. It is filed as functional, cell-based.
For assay [3], the target named is T2, G-protein coupled receptor 39 (Mus musculus, UniProt Q5U431).
T2 sequence (Q5U431 whole entry): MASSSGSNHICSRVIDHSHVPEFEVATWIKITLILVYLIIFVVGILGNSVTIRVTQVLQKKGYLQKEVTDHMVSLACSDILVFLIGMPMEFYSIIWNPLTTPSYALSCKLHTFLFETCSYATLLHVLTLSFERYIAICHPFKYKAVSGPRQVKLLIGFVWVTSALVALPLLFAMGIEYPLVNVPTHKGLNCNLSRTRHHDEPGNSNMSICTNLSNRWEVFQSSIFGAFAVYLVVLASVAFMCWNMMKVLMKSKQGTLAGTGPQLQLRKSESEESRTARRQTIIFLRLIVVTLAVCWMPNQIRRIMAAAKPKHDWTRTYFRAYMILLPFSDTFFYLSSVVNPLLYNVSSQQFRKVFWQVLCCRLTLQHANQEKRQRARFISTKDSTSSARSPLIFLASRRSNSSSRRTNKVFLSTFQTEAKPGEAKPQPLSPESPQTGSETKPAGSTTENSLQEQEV
As to the kind of experiment: Agonist activity at mouse GPR39 expressed in HEK293 cells co-expressing Galphaq assessed as myo-[2-3H]inositol phosphate accumulation in presence of 10 uM Zn2+ measured after 75 mins by scintillation proximity assay. The class given is functional, cell-based.

In assay [4] the target is T3, G-protein coupled receptor 39 (Homo sapiens) (UniProt O43194).
T3 sequence (whole entry): T1 sequence (O43194 whole entry)
As to the kind of experiment: Agonist activity at GPR39 (unknown origin) expressed in COS7 cells co-expressing Galphas assessed as increase in intracellular cAMP level measured after 30 mins by chemiluminescence assay. The class given is functional, cell-based. For orientation: cAMP levels reflect the balance of adenylyl cyclase and phosphodiesterase activity.

Assay [5] concerns the target T3, G-protein coupled receptor 39 (Homo sapiens). Briefly: (§3) Agonist activity at GPR39 (unknown origin) expressed in COS7 cells co-expressing Galphas assessed as increase in intracellular cAMP level in presence of 3 uM Zn2+ measured after 30 mins by chemiluminescence assay. The class given is functional, cell-based.
For assay [6], the target named is T1, G-protein coupled receptor 39. The description is as §3. The class given is functional, cell-based.
Assay [7] deals with Growth hormone secretagogue receptor type 1 (Homo sapiens) (UniProt Q92847). Briefly: Agonist activity at human ghrelin receptor ([…]) assessed as myo-[2-3H]inositol phosphate accumulation measured after 75 mins by scintillation proximity assay. The class given is functional.
Assay [8] has as its target Motilin receptor (Homo sapiens) (UniProt O43193). Briefly: Agonist activity at human motilin receptor (412 residues) assessed as myo-[2-3H]inositol phosphate accumulation measured after 75 mins by scintillation proximity assay. The class given is functional.
The target of assay [9] is Neuromedin-U receptor 2 (Homo sapiens) (UniProt Q9GZQ4). As to the kind of experiment: Agonist activity at human NMU2 receptor assessed as myo-[2-3H]inositol phosphate accumulation measured after 75 mins by scintillation proximity assay. The class given is functional.
Assay [10] concerns the target T4, C-C chemokine receptor type 1 (Homo sapiens) (UniProt P32246).
T4 sequence (whole entry): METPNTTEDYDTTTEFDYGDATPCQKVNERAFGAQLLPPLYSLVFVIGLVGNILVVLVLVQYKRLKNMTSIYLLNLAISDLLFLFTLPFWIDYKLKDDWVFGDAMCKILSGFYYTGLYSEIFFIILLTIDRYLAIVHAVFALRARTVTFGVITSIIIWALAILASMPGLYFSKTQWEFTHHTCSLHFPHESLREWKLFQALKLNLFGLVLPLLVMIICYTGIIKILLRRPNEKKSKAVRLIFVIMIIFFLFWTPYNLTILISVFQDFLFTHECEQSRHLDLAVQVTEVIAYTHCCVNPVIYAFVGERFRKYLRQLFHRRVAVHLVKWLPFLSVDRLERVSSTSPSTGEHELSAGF
Briefly: Agonist activity at full length human CCR1 assessed as myo-[2-3H]inositol phosphate accumulation measured after 75 mins by scintillation proximity assay. The class given is functional.

Assay [11] addresses C-C chemokine receptor type 5 (Macaca mulatta) (UniProt P61813). Briefly: Agonist activity at full length rhesus monkey CCR5 assessed as myo-[2-3H]inositol phosphate accumulation measured after 75 mins by scintillation proximity assay. The class given is functional.
Assay [12] deals with Growth hormone secretagogue receptor type 1 (Homo sapiens) (UniProt Q92847). As to the kind of experiment: Agonist activity at human ghrelin receptor ([…]) assessed as myo-[2-3H]inositol phosphate accumulation in presence of 10 uM Zn2+ measured after 75 mins by scintillation proximity assay. The class given is functional.
Assay [13] concerns the target Motilin receptor (Homo sapiens) (UniProt O43193). As to the kind of experiment: Agonist activity at human motilin receptor (412 residues) assessed as myo-[2-3H]inositol phosphate accumulation in presence of 10 uM Zn2+ measured after 75 mins by scintillation proximity assay. The class given is functional.
Assay [14] addresses Neuromedin-U receptor 2 (Homo sapiens) (UniProt Q9GZQ4). Briefly: Agonist activity at human NMU2 receptor assessed as myo-[2-3H]inositol phosphate accumulation in presence of 10 uM Zn2+ measured after 75 mins by scintillation proximity assay. The class given is functional.
In assay [15] the target is T4, C-C chemokine receptor type 1 (Homo sapiens). Briefly: Agonist activity at full length human CCR1 assessed as myo-[2-3H]inositol phosphate accumulation in presence of 10 uM Zn2+ measured after 75 mins by scintillation proximity assay. The class given is functional.
Assay [16] addresses C-C chemokine receptor type 5 (Macaca mulatta) (UniProt P61813). As to the kind of experiment: Agonist activity at full length monkey CCR5 assessed as myo-[2-3H]inositol phosphate accumulation in presence of 10 uM Zn2+ measured after 75 mins by scintillation proximity assay. The class given is functional.
In assay [17] the target is T5, G-protein coupled receptor 39 (Mus musculus) (UniProt Q5U431).
T5 sequence (whole entry): T2 sequence (Q5U431 whole entry)
Briefly: Agonist activity at GPR39 in primary gastric mucosal cells isolated from C57BL/6 mouse assessed as inhibition of isoproterenol-induced ghrelin secretion at 1 uM in presence of 10 uM of Zn2+ and somatostatin receptor antagonist BIM-23627 measured after 4 hrs by ELISA. In a few lines:
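Primary gastric mucosal cell cultures from mice, incubated the day after preparation with ligands at 1 μM with 10 μM Zn2+ (with or without a somatostatin receptor antagonist) in triplicate for 4 h. Acyl-ghrelin in supernatant measured by ELISA, expressed as percent of medium-alone cells; n=5–7; unpaired t-test with Welch's correction versus vehicle.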
A general note: An ELISA detects its analyte on a solid surface through an enzyme-linked reagent.

Assay [18] can be described thus: Increase in CGRP-induced somatostatin release in primary gastric mucosal cells isolated from GPR39 deficient C57BL/6 mouse at 1 uM in presence of 10 uM of Zn2+ measured after 4 hrs by radioimmunoassay relative to control. As to conditions: in the assay text read “C57BL/6 mouse” for “GPR39 deficient C57BL/6 mouse”. It is filed as functional, Primary gastric mucosal cell.

Assay [19] relates to Primary gastric mucosal cell. As to the kind of experiment: Induction of CGRP-induced somatostatin release in primary gastric mucosal cells isolated from GPR39 deficient C57BL/6 mouse at 1 uM in presence of 10 uM of Zn2+ measured after 4 hrs by radioimmunoassay. It is filed as functional, cell-based. In a few lines: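 Primary gastric mucosal cells from GPR39-KO mice, day after preparation, exposed to ligands (1 μM, 10 μM Zn2+) in triplicate for 4 h; supernatant somatostatin measured by in-house RIA and expressed as percent of medium-alone secretion; 10 nM CGRP used as a comparator stimulus; n=2.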

For assay [20], the target named is T5, G-protein coupled receptor 39 (Mus musculus). Briefly: Agonist activity at GPR39 in primary gastric mucosal cells isolated from C57BL/6 mouse assessed as myo-[2-3H]inositol phosphate accumulation in presence of 10 uM Zn2+ measured after 75 mins by scintillation proximity assay. The class given is functional. In a few lines:
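Primary murine gastric mucosal cell cultures stimulated with ligand plus 10 μM Zn2+; inositol phosphate turnover read out as for the transfected-cell IP accumulation assay.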

Assay [21] has the same target. As to the kind of experiment: Agonist activity at GPR39 in primary gastric mucosal cells isolated from C57BL/6 mouse assessed as inhibition of basal ghrelin secretion at 1 uM in presence of 10 uM of Zn2+ measured after 4 hrs by ELISA relative to basal level.
The target in assay [22] is T3, G-protein coupled receptor 39 (Homo sapiens). The description is as §2. The class given is functional, cell-based.
For assay [23] the target is unchanged. Briefly: Agonist activity at human GPR39 expressed in HEK293 cells co-expressing Galphaq assessed as myo-[2-3H]inositol phosphate accumulation in presence of 10 uM Zn2+ measured after 75 mins by scintillation proximity assay relative to zinc. The class given is functional, cell-based.
Assay [24] shares this target. Described as §1. The class given is functional, cell-based.
Assay [25] has the same target. Briefly: Agonist activity at human GPR39 expressed in HEK293 cells co-expressing Galphaq assessed as myo-[2-3H]inositol phosphate accumulation in presence of 100 nM Zn2+ measured after 75 mins by scintillation proximity assay. The class given is functional, cell-based.
Assay [26] shares this target. Briefly: Agonist activity at human GPR39 expressed in HEK293 cells co-expressing Galphaq assessed as myo-[2-3H]inositol phosphate accumulation in presence of 1 uM Zn2+ measured after 75 mins by scintillation proximity assay. It is filed as functional, cell-based.

Calls of active or inactive are those of the source. The calls are words filed in the database; no cut-off is given here.

Chain of Growth hormone secretagogue receptor type 1 (Homo sapiens) (Q92847 whole entry): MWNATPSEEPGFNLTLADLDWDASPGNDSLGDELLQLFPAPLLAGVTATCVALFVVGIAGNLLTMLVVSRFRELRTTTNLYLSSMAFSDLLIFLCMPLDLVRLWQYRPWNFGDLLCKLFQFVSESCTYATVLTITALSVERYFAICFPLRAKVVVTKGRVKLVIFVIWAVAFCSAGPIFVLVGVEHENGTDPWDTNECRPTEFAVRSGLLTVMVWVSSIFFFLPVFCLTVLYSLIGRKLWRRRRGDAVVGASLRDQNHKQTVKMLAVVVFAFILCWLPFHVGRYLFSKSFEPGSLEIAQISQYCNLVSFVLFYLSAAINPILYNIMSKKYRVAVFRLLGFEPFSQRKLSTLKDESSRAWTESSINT
Chain of Motilin receptor (Homo sapiens) (O43193 whole entry): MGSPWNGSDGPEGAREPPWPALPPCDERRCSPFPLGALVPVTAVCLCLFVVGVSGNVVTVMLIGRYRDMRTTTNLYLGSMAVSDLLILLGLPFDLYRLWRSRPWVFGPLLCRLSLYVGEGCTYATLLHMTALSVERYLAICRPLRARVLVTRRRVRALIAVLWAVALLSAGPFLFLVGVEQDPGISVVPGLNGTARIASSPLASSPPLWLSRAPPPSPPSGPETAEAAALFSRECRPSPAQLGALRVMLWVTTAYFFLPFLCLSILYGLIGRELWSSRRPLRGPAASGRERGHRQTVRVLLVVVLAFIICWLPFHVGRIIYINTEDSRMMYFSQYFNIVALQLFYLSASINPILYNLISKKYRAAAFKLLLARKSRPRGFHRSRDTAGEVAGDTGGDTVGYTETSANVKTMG
Chain of Neuromedin-U receptor 2 (Homo sapiens) (Q9GZQ4 whole entry): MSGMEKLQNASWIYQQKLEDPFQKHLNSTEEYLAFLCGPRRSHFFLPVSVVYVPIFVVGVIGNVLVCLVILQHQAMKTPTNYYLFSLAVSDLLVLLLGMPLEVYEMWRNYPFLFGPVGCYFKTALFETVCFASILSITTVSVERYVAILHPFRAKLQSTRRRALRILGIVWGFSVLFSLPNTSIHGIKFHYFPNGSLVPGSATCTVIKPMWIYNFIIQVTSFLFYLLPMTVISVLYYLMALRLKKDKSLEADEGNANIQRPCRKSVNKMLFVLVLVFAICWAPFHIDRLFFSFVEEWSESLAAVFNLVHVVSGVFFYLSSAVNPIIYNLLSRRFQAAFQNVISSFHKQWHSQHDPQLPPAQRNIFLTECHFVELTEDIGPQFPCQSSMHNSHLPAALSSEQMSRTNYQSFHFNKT

Turning to `Cc1nn(-c2ncnc3nc[nH]c23)c2c1C(OCc1cc(F)cc3c1OCOC3)CC(=O)N2` (centres undefined), the 50% effective concentration (EC50) in assay [1] was found to be 0.03 µM; in assay [2] it was 0.0015 µM; in assay [3], 0.0026 µM; in assay [6] it was 0.012 µM. Moreover, the result in [4], in assay [7], in assay [8], in [9], in [10] and in assay [11] was inactive. The outcome in assay [12], in assay [13], in [14], in assay [15], in [16] and in assay [19] was inactive. Moreover, the Activity result in assay [5] is “Dose-dependent effect”; in assay [18] it was 82%; in [20], “Dose-dependent effect”. Also, in assay [17], the inhibition entry is “inactive”. Moreover, in [21], the inhibition worked out at 61%.

Turning to `Cc1cc(C)nc(-n2nc(C)c3c2NC(=O)CC3c2ccc(COc3cccc(Cl)c3)cc2)n1` (centres undefined), the EC50 in assay [1] stood at 3 µM. Besides, in assay [22], the result was Active. Further, in assay [23], the fold change (FC) amounted to 2.

For the compound `O=C1/C(=C/NCCCO)C(c2ccccc2)=NN1c1nc2ccccc2s1`, the outcome in assay [24] and in [25] was inactive. The EC50 in [2] turned out to be 0.2 µM. The fold change (FC) in assay [23] came out at 2. Besides, in assay [26], the Activity result is “Dose-dependent effect”.
